Assay outcomes: PubChem BioAssay, several laboratories
EP2 mod = modulates human prostaglandin E2 receptor EP2 signaling | EP2-expressing cells, cAMP HTRF FRET, PGE2 co-stimulation | induction, % at 25 µM | 260,000 tested, 0.83% active | AID 940;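 active means compounds whose cAMP rise, as percent of the full-agonist control response, exceeds 60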;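 further: rat C6 glioma line stably carrying human EP2 under a CMV promoter; the protocol text gives 20 µM as final concentration; 100% = response of wells given 1 µM PGE2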
TbHK1 inh = T. brucei hexokinase 1 inhibition. recombinant TbHK1, G6PDH-coupled NADH A340. inhibition, % at 10 µM. 220,000 tested, 0.11% active;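 active means inhibition of 50% or more in the single-dose primary screen; inactive means inhibition below 50%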
HKDC1 inhibitor = blocks human hexokinase HKDC1 activity | recombinant HKDC1, G6PDH/diaphorase resazurin coupled fluorescence | inhibition, % at 20 µM | 340,000 tested, 0.16% active | AID 493160;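 active means inhibition above about 35% when tested at 20 µM, limit read from the data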;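 further: plate controls were DMSO wells with enzyme for no effect and DMSO wells lacking enzyme for full effect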
Target sequence (Q2TB90 whole entry, looked up): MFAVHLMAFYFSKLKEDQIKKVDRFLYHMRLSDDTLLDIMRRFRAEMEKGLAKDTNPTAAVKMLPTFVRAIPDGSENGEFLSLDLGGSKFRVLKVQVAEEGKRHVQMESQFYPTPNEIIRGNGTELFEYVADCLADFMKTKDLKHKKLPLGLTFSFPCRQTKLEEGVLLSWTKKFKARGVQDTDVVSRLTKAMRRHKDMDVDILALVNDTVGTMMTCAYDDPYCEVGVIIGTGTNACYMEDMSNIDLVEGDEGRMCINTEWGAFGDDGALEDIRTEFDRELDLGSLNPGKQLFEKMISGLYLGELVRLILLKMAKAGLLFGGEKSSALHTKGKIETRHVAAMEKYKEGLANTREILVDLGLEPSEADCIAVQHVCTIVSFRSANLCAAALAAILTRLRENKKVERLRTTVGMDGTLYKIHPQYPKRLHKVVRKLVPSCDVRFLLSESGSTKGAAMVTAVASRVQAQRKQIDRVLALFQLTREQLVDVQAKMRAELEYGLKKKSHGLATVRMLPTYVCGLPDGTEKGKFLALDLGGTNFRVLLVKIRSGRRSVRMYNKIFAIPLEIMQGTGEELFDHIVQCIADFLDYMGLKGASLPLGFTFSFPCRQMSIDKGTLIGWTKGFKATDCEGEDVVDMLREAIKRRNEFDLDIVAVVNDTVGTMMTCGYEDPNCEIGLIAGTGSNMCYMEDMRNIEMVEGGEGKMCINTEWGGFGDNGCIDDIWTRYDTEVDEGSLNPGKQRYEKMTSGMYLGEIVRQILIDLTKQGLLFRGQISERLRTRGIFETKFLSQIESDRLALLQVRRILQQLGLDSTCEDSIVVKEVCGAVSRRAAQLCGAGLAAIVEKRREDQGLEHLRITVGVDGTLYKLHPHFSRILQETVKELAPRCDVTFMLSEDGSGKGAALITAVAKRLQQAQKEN
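Material – in-house recombinant HK5 (HKDC1) enzyme · Quantity – HKDC1 at 5 µg/mL · Buffer or medium – pH 8.0 Tris buffer with 10 mM MgCl2 · Reagent – glucose with 1 mM ATP · Dosing – single 20 µM dose · Times – reaction time 90 min, room temperature, protected from light · Technique – resorufin fluorescence at 613 nm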
EP2 antag = blocks the human prostaglandin E2 receptor EP2; AID 1422; 260,000 tested, 0.52% active; C6 glioma cells expressing human EP2, cAMP TR-FRET; cells stimulated with saturating PGE2; inhibition, % at 25 µM;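 active means percent inhibition above 40 after rounding to a whole number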;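 further: rat C6 glioma host cells with rolipram phosphodiesterase inhibitor present; the protocol text gives 20 µM as final concentration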
PHOSPHO1 inh = inhibitors of human PHOSPHO1 phosphatase; recombinant PHOSPHO1, absorbance phosphatase assay; inhibition, % at 13.3 µM; AID 1565; 290,000 tested, 1.1% active; in the data active means inhibition above about 60%
PfGluPho inh = PfG6PD (Plasmodium falciparum) enzyme inhibition; 350,000 tested, 0.78% active; AID 504690; inhibition, % at 20 µM; PfGluPho enzyme, NADPH resazurin-diaphorase fluorescence;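 active means inhibition reaching at least a set limit at 20 µM in the primary screen, cut at about 59% in these data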;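 further: 0% = DMSO wells with substrate and 100% = DMSO wells lacking glucose-6-phosphate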
An asterisk follows results filed as active; · = not tested or not shown; ! = a repeat was not active. Compounds with a hit are over-represented: about 2.5% of the library has one in this group of screens.

SMILES | EP2 mod | TbHK1 inh | HKDC1 inhibitor | EP2 antag | PHOSPHO1 inh | PfGluPho inh
O=S(=O)(c1ccccc1)N1CN(c2ccc(F)cc2F)c2nc3ccccc3nc21 | · | · | -4 | · | · | 15
CC(=O)Nc1ccc(S(=O)(=O)N2CCN(C3Cc4ccccc4C3)CC2)cc1 | -15 | · | · | 10 | · | ·
c1ccc(Cc2nnc3sc(-c4ccncc4)nn23)cc1 | 12 | 0 | -6 | 8 | 80* | 35
COc1ccc(O)c(C(=O)c2cc(C#N)c(=O)n(CC3CCCO3)c2)c1 (stereo not drawn) | -8 | -20 | 2 | 9 | 64* | 5
CC(C)n1c(=O)[nH][nH]c1=S | -18 | 6 | -2 | 10 | 57 | 75*
O=C(NC(=S)Nc1ccccc1Cl)c1csnn1 | -5 | 4 | -5 | 10 | 65* | 2
CS(=O)(=O)c1ccc2nc(N)sc2c1 | 21 | -2 | 3 | 6 | 21 | 4
COC(=O)c1ccc(CSc2nc3ccccc3s2)o1 | -15 | 8 | 1 | 7 | 38 | 14
Nc1ncnc2c1C1(CCCCC1)Cc1ccccc1-2 | 80*! | 3 | -7 | 9 | -30 | 4
OC(CN1CCN(c2ccccc2Cl)CC1)c1ccc2c(c1)OCCCO2 (stereo not drawn) | -61 | · | · | 7 | · | ·
O=c1[nH]c(=O)c2nnc(N3CCOCC3)nc2[nH]1 | -2 | · | · | 7 | · | ·
COC(=O)c1ccc(CC(=O)c2ccc(O)cc2O)o1 | 10 | -48 | -5 | 12 | 64* | 8
CCCNC(=O)CN1C(=O)COc2ccc(S(=O)(=O)N3CC(C)CC(C)C3)cc21 (stereo not drawn) | · | · | 0 | · | 74* | -6
Cc1cccc(NC(=S)N/N=C/c2cccc(O)c2)c1C | -90 | -16 | -7 | 9 | 20 | 10
CCCCC1=CC2=CC(=O)C(C)(OC(=O)CC)C(=O)C2=CN1Cc1ccco1 (stereo not drawn) | 3 | -51 | 15 | 7 | 35 | 35
COC(=O)c1sc(-c2ccc(Cl)cc2)cc1NC(=O)c1ccccc1C(=O)O | -18 | -22 | 7 | 53* | 43 | -26
CC1(C)CC(=O)C(Sc2nnc(-c3ccc(NS(C)(=O)=O)cc3)n2Cc2ccco2)C(=O)C1 | 18 | 5 | -5 | 1 | 96* | 22
Nc1nc(Nc2ccccc2)nc(NCc2ccccc2)c1[N+](=O)[O-] | 38 | -18 | 9 | 5 | 16 | 23
CCN1CCN(C(=S)c2ccc(Cl)cc2)CC1 | 8 | -4 | -2 | 11 | 94* | 81*
CN(C)c1cccc2c1c(NC(=O)Nc1ccc(Cl)cc1Cl)nn2C | 11 | -23 | 3 | 9 | 20 | 9
CN1CCC(OC(=O)c2cc3cc(Cl)cc(Cl)c3oc2=O)CC1 | · | · | 1 | · | 61* | 5
CCOc1ccccc1NC(=O)C1CCN(S(=O)(=O)c2ccc(OC)c(OC)c2)CC1 | 4 | -1 | -1 | 4 | 14 | 1
CCCn1c(SCC(=O)Nc2ccc(NC(C)=O)cc2)nnc1-c1ccco1 | -7 | · | · | 4 | · | ·
COc1ccc(OCc2nnc(SCC(=O)NC3CC3)n2C)cc1 | · | · | -3 | · | 63* | -4
CCOc1cc(/C=N/O)ccc1OS(=O)(=O)c1ccc(C)cc1 | -52 | 5 | 1 | 13 | 17 | 15
SMILES | EP2 mod | TbHK1 inh | HKDC1 inhibitor | EP2 antag | PHOSPHO1 inh | PfGluPho inh
Cc1nn(-c2ccccc2)c(Cl)c1/C=C1\SC(=S)NC1=O | 12 | -15 | 2 | 15 | 64* | -13
CCCn1c2ccccc2c2nnc(SC(CC)C(=O)Nc3sc4c(c3C#N)CCCC4)nc21 (stereo not drawn) | 39 | -31 | -3 | 9 | 61* | 34
CCN(CC)C(=O)C1CCN(Cc2ccccc2)CC1 | -30 | · | · | 10 | · | ·
COc1ccc(C(=O)[C@H]2CCCN(C(=O)c3cc(C(C)(C)C)nn3C)C2)cc1 | -31 | · | · | 2 | · | ·
CCC(=O)Nc1cc2nn(-c3ccc(C)cc3)nc2cc1C | 12 | -12 | 10 | 1 | 63* | -29
Cc1ccc(COc2ccsc2C(=O)O)cc1 | -4 | 8 | 2 | 6 | 61* | -1
CCOc1ccc(NC(=O)C(C)n2nc(-c3cc(C)oc3C)cc(N)c2=O)cc1 (stereo not drawn) | -79 | · | · | 5 | · | ·
Cc1ccc(NC(=S)NNC(=O)c2c(Cl)c(C)nn2C)cc1 | 27 | -4 | -6 | 8 | 68* | -15
CN(C1=C(N2CCCCC2)C(=O)c2ccccc2C1=O)c1ccccc1 | 64* | 2 | 10 | 7 | 12 | 4
CSCC[C@H](NC(=O)c1ccc(Cl)c(S(=O)(=O)N2CCCC2)c1)c1nc2ccccc2[nH]1 | 11 | -4 | 1 | 11 | 98* | -12
CSCCC(NC(=O)c1cccc(S(=O)(=O)N2CCN(C(C)=O)CC2)c1)c1nc2ccccc2[nH]1 (stereo not drawn) | · | · | -3 | · | · | -17
COCCn1c(SCc2nc3ccccc3c(=O)[nH]2)nc2ccccc2c1=O | -35 | 0 | 2 | 5 | 32 | 6
CC1CC(C)CN(C(=O)C(Cc2ccccc2)n2cccc2)C1 (stereo not drawn) | 62* | 5 | -3 | 8 | 37 | 16
CCOC(=O)c1sc(NC(=O)c2cccnc2)c(C#N)c1C | -14 | -20 | -6 | 15 | 24 | 2
COc1ccc(NC(=O)C2CCCN(S(=O)(=O)c3ccc(C)cc3)C2)cc1 (stereo not drawn) | -46 | · | · | 5 | · | ·
COc1cccc(-n2c(SCC(=O)Nc3nc4ccccc4s3)nc3ccccc3c2=O)c1 | 22 | -12 | -2 | 4 | 62* | 0
O=C(OCC(=O)N1CCN(C(=O)c2ccco2)CC1)c1cc(-c2ccco2)nc2ccccc12 | 0 | -7 | 37* | 8 | 69* | 46
CC1(C)Cc2c(sc3[nH]c(=S)n(Cc4ccccc4)c(=O)c23)CO1 | 17 | 8 | -6 | 20 | 76* | 1
C[C@@H]1CC[C@H]2[C@H](C)[C@@H]3[C@@H](C[C@H]4[C@H]5CC=C6C[C@@H](O)CC[C@]6(C)[C@@H]5C[C@@H](O)[C@]34C)N2C1 | -9 | · | · | 62* | · | ·
Cn1c(-c2sc3cc(C(F)(F)F)cnc3c2-c2cccnc2)n[nH]c1=S | -6 | -21 | -3 | 14 | 92* | 15
CCOCCCNC(=S)N(Cc1cc2cc(C)cc(C)c2[nH]c1=O)CC1CCCO1 (stereo not drawn) | 9 | · | · | 17 | · | ·
COc1nc(C)nc(C)c1Oc1ccc(Cl)cc1Cl | 65* | -10 | -4 | 2 | 41 | 0
CC1CCCCN1CC(=O)Nc1ccccc1Sc1ccccc1 (stereo not drawn) | 62* | 9 | 7 | 12 | -8 | -21
Cc1cc(C)c2[nH]c(=O)c(CN(CCCN(C)C)C(=O)Nc3cccc(Cl)c3)cc2c1 | -70 | · | · | 13 | · | ·
CCC(C)(C)n1nnnc1C(c1cc2cc(C)ccc2[nH]c1=O)N1CCCc2ccccc21 (stereo not drawn) | 14 | -22 | 14 | · | 75* | 39
Cc1ccc(C(=O)CCCn2nnc(-c3ccncc3)n2)cc1C | -48 | · | · | 12 | · | ·
CCn1c(=O)n(CC(=O)Nc2ccc3c(c2)OCO3)c2cccnc21 | -13 | · | · | · | · | ·
Cc1cc(C)c2cc(C#N)c(SCC(=O)Nc3sc(C)c(C)c3C#N)nc2c1 | 7 | · | · | 5 | · | ·
O=C(OCC#CCSc1nc2ccccc2s1)C1=CC2C=CC=CC2OC1=O (stereo not drawn) | -67 | · | · | 6 | · | ·
Cc1c(Cl)cc(C(C)(C)C)c(O)c1Cc1c(C)c(Cl)cc(C(C)(C)C)c1O | 5 | · | · | 47* | · | ·
